NPY-Y1 antag: NPY-Y1 (human) receptor antagonism; HEK293-CNG Y1 cells, membrane potential fluorescence; NPY at EC95, then isoproterenol; inhibition, % at 3.6 µM; 1% of 200,000 active; AID 1040;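 active means inhibition above the campaign mean inhibition of all tested compounds plus 3 SD, cut at about 20% in these data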;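 further: 0% = DMSO wells given NPY plus isoproterenol and 100% = isoproterenol alone without NPY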
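Test system – HEK293 Y1/CNG channel cell line · Also added – NPY agonist 25 nM, then isoproterenol 1 µM plus Ro 20-1724 25 µM · Compound dosing – one concentration, 3.6 µM, in 0.4% DMSO · Schedule – compound incubation 1 h at room temperature, readout 45 min post-stimulation · Technique – fluorescence, membrane potential probe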
NPY Y2 blocker: antagonists of human neuropeptide Y receptor Y2; AID 793; P49146; NPY-Y2 expressing cells, antagonist mode; 0.99% of 140,000 active; inhibition, % at 2.7 µM; in the data active means inhibition above about 17%;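 further: 0% = vehicle with agonist challenge and 100% = reference antagonist with challenge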
NPY-Y2 PAM-ag: potentiators or agonists of human neuropeptide Y receptor Y2. cells expressing NPY-Y2, potentiator/agonist read-out. AID 1359. 0.45% of 220,000 active. activation, % at 3.6 µM; in the data active means activation above about 27%;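 further: cells stimulated with NPY near EC25 plus isoproterenol at EC100; 0% = vehicle plus submaximal agonist and 100% = vehicle plus saturating agonist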
S1P4 antag: human S1P4 receptor antagonism; inhibition, % at 4.98 µM; 0.26% of 220,000 active; S1P4-expressing cells, antagonist mode, reporter read-out; in the data active means inhibition above about 29%;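 further: 0% = wells stimulated with agonist and 100% = vehicle wells without agonist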
Target sequence (O95977 whole entry, looked up): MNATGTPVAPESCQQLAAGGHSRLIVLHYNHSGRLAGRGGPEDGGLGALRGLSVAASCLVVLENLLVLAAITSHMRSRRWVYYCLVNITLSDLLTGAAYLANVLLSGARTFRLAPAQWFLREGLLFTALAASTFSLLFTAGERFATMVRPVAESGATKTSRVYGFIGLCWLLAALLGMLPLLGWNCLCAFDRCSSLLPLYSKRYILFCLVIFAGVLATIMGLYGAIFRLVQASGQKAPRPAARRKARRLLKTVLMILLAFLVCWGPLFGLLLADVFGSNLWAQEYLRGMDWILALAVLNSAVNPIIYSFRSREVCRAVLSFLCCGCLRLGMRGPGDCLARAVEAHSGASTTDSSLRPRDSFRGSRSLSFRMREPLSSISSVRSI
S1P4 agonist: activates the human S1P4 receptor | O95977 | S1P4-expressing cell line, agonist reporter assay | activation, % at 4.98 µM | 0.35% of 220,000 active; in the data active means activation above about 11%;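 further: 0% = DMSO vehicle and 100% = reference agonist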
NPY-Y1 PAM-ag: human NPY-Y1 potentiation or agonism, primary screen | P25929 | NPY-Y1 expressing cells, potentiator/agonist activation | activation, % at 3.6 µM | 0.37% of 220,000 active | AID 1304; in the data active means activation above about 33%, passing the limit was not always enough;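 further: cells stimulated with NPY at EC10 then isoproterenol at EC100; 0% = low agonist plus stimulus and 100% = saturating agonist plus stimulus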
NPY1 antag ctr: antagonizes human NPY-Y1, counter-screen to NPY-Y2 antagonists | shares compounds with NPY Y2 blocker | cell-based NPY-Y1 antagonism counterscreen | inhibition, % at 3.6 µM | 19% of 710 active | AID 1256; in the data active means inhibition above about 20%;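 further: cells challenged with NPY then isoproterenol with cAMP sensed through a CNG channel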
NPY2 antag conf: confirmation of human neuropeptide Y receptor Y2 antagonists; 32% of 710 active; HEK293 NPY-Y2 CNG channel, membrane potential fluorescence; inhibition, % at 2.8 µM; shares compounds with NPY Y2 blocker;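 active means mean inhibition of triplicate wells above the hit cutoff set in the primary screen, cut at about 17% in these data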;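 further: 0% = DMSO with NPY challenge and 100% = BIIE0246 high control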
* hit, by the source's call; . = no result shown. A selection: hits, their analogues and other compounds. The true share with any hit is near 2.4%.

SMILES	NPY-Y1 antag	NPY Y2 blocker	NPY-Y2 PAM-ag	S1P4 antag	S1P4 agonist	NPY-Y1 PAM-ag	NPY1 antag ctr	NPY2 antag conf
CC1=C(C(=O)OCc2ccc3c(c2)OCO3)C(c2ccc(F)cc2)NC(=O)N1 (configuration not stated)	8.2	24.2*	-0.5	9.5	4.7	-1.3	6.5	11.0
CC(NCCC1(Cc2ccccc2Cl)CCOC(C)(C)C1)c1cccs1 (configuration not stated)	.	.	0.6	8.4	-1.3	6.1	.	.
COC(=O)CNC(=O)c1cc(-c2ccncc2)nc2c(C)c(Cl)ccc12	-1.0	.	1.1	-18.1	-1.6	-9.0	.	.
C/C(=N\Nc1ccc([N+](=O)[O-])cc1)c1ccc(N)cc1	0.4	-3.2	-11.5	-22.2	7.0	7.9	.	.
Cn1c(=O)c2c(nc(CN3CCC(Cc4ccccc4)CC3)n2CCN2CCOCC2)n(C)c1=O	3.1	2.5	4.7	-24.9	-0.3	2.7	.	.
CCOC(=O)N1CCN(C(=O)c2cnn3c(C(F)F)cc(-c4ccc(C)cc4)nc23)CC1	-1.6	17.2*	-22.5	0.6	2.1	-23.8	3.2	3.2
COc1ccc(CN(C(=O)Cc2c[nH]c3ccccc23)C(C(=O)NC2CCCCC2)c2ccc(C)o2)cc1 (configuration not stated)	9.1	3.6	-5.0	3.4	-1.2	15.8	.	.
COc1ccc(Cl)cc1NC(=O)c1c(-c2ccccc2)noc1C	17.9	24.8*	-3.1	3.0	-1.9	-16.9	18.6	9.8
COc1ccc(Cc2nnc(SCc3c(C)noc3C)n2C2CCCCC2)cc1OC	1.7	4.9	-16.6	-4.3	1.4	-3.6	.	.
O=C1c2ccccc2C(=O)c2c1ccc(C(=O)N1CCCCC1)c2NCCO	1.7	-1.5	1.6	-15.6	0.3	20.6	.	.
Clc1cccc(/C=N/Nc2nc(Cl)nc3ccccc23)c1	2.8	-0.4	-3.2	-2.8	0.8	-3.1	.	.
Cc1noc(C)c1CSc1nc2ccccc2c(=O)n1-c1ccc(F)cc1F	18.4	24.8*	-2.4	-6.0	-1.3	-16.6	20.4*	13.9
COc1ccc(NC(=O)CCn2cccc2)c(OC)c1	6.1	.	-7.3	-12.2	1.1	9.6	.	.
CCOC(=O)c1c(-n2cccc2)sc2c1CCCC2=O	-3.2	25.4*	11.9	-18.0	2.2	1.5	1.4	2.8
CC1CC(N(C(=O)c2ccccc2Cl)c2ccccc2)c2ccccc2N1 (configuration not stated)	8.0	18.5*	-13.4	-17.1	-2.4	3.2	62.1*	71.8*
CCC(C)(C(=O)NC1CCCC1)N(Cc1ccco1)C(=O)c1ccccn1 (configuration not stated)	17.8	22.8*	-13.1	-6.4	1.6	-14.3	13.9	8.1
COC(=O)c1ccccc1NC(=O)Cn1c(-c2nonc2N)nc2ccccc21	19.9	38.7*	-13.0	-7.8	1.4	-42.9	18.6	23.5*
COc1ccc(C(C)=O)cc1CSc1nc2ccccc2c(=O)n1-c1ccccc1C	15.5	20.4*	-1.1	-17.4	-2.4	-12.3	11.2	13.0
CCN(CC)C(=O)CSc1nc(-c2cccs2)cc(-c2cccs2)c1C#N	5.0	18.2*	5.1	4.6	1.1	-35.5	16.4	12.5
C=CCSC1=C(C#N)C(c2ccccc2Cl)CC(=O)N1 (configuration not stated)	4.7	2.9	-8.2	-8.7	-1.6	-5.0	.	.
CC(C)OC(=O)c1ccc(NC(=O)Cn2c(-c3nonc3N)nc3ccccc32)cc1	19.8	17.9*	-15.4	10.9	2.7	-43.8	10.8	12.5
CCOC(=O)c1nn(-c2ccc(F)cc2)c2nc(-c3ccccc3)c(C#N)c(=O)n12	7.3	18.6*	-8.4	-12.0	-1.2	-11.0	10.7	7.8
COc1cc(C(=O)Nc2nnc(CC(C)(C)C)s2)c([N+](=O)[O-])cc1OC	-3.3	3.1	-2.0	-11.2	2.6	-5.1	.	.
OC[C@H]1O[C@@H](n2cnc3c(Nc4ccccc4)ncnc32)[C@H](O)[C@@H]1O	14.3	22.4*	-20.2	-17.8	0.2	-72.4	10.9	48.5*
COc1ccc(Cc2nc(C(=O)Nc3ccccc3)cs2)cc1	14.5	18.3*	-11.8	12.3	-1.0	-17.9	7.5	8.6
SMILES	NPY-Y1 antag	NPY Y2 blocker	NPY-Y2 PAM-ag	S1P4 antag	S1P4 agonist	NPY-Y1 PAM-ag	NPY1 antag ctr	NPY2 antag conf
O=[N+]([O-])c1ccn(-c2nc(-c3ccccc3)cc(C(F)(F)F)n2)n1	0.1	.	-3.5	1.1	0.8	-0.2	.	.
CC(C)CCOc1ccc(C2=NNC(=O)CC2)cc1	15.2	42.3*	-16.3	-20.2	-1.0	-52.6	20.2*	41.1*
COC(=O)c1ccc(-c2nc3cc(N)ccc3o2)cc1	-4.3	2.6	-9.6	1.1	1.3	8.5	.	.
CCOc1ccc(N(CC(=O)NC2CCCC(C)C2C)S(=O)(=O)c2c(C)noc2C)cc1 (configuration not stated)	7.3	19.7*	14.0	9.4	-0.9	-7.3	3.7	5.7
COc1ccc(-c2nnn(CC(=O)N(CCCO)C(C(=O)NC3CCCC3)c3ccncc3)n2)cc1 (configuration not stated)	-1.9	.	1.0	-16.8	1.6	-5.7	.	.
CC1CCCCC1NC(=O)c1ccc(S(=O)(=O)NCc2ccco2)cc1 (configuration not stated)	9.4	17.2*	2.9	-3.0	-1.5	-17.4	9.2	9.0
COc1ccc(S(=O)(=O)Nc2cccc(C(C)=O)c2)cc1Br	2.8	.	-24.8	-14.3	0.6	-3.5	.	.
COc1cc(NS(C)(=O)=O)cc(OC)c1OC	-1.8	.	-5.7	-4.9	-1.3	3.8	.	.
Cc1cccc(/C(N)=N/OC(=O)COc2ccccc2Cl)c1	5.3	18.6*	5.6	10.0	0.1	-28.2	7.9	15.3
CCOc1ccc2ccccc2c1C(=O)N1CCN(c2ccccc2)CC1	18.6	18.3*	10.0	-1.8	1.9	-12.7	16.9	9.6
O=C(CSc1cccc2cccc(Cl)c12)OCC(=O)N1CCN(C(=O)c2ccco2)CC1	12.3	18.8*	-22.0	6.6	-2.5	-17.5	14.6	12.4
CCOc1ccc(NC(=O)CN(C)S(=O)(=O)c2cccs2)cc1	0.5	2.7	-4.2	8.7	-2.4	1.6	.	.
CCCCOc1ccc(C(=O)N/C(=C/C=C/c2ccccc2)C(=O)NCCO)cc1	-1.8	6.7	-4.0	-7.4	0.4	-12.8	.	.
O=C(O)CSc1nnc(-c2ccccc2Br)n1-c1cccc(C(F)(F)F)c1	6.2	.	-4.2	-16.9	2.1	5.3	.	.
C(#Cc1ccccc1)C[N+]1(CC#Cc2cccc3ccccc23)CCCC1	19.3	17.8*	0.8	-33.6	-0.7	-19.0	5.7	11.1
